From ChEMBL document CHEMBL3421532, “Synthesis and antiproliferative activity of α-branched α,β-unsaturated ketones in human hematological and solid cancer cell lines” (Eur J Med Chem, 2015)
Activity calls are given as the source filed them. The rule behind the calls is not given here.

Tests used:
Assay type in all cases: functional, cell-based
A549 [1] = experiment: Antiproliferative activity against human A549 cells assessed as cell growth inhibition after 48 hrs by XTT assay; conditions: A549, 48 h
Outline: (§1)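 NB4 grown in RPMI 1640 with 10% FBS and penicillin/streptomycin, A549 and MCF-7 in DMEM, all at 37 °C and 5% CO2. Cells seeded at 1.5∙10⁴ (NB4) or 1.0∙10⁴ (A549, MCF-7) per well. Adherent lines dosed 24 h after plating, NB4 shortly after. Triplicate concentrations from 0.1 to 100, DMSO control at 0.5% v/v. After 48 h exposure, XTT added for 2 h. A450 minus A690 read, GI50 reported with SE.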

MCF7 [2] = experiment: Antiproliferative activity against human MCF7 cells assessed as cell growth inhibition after 48 hrs by XTT assay; conditions: MCF7, 48 h; outline: as §1
[3] = Antiproliferative activity against human NB4 cells assessed as cell growth inhibition after 48 hrs by XTT assay; conditions: NB-4, 48 h; outline: as §1
A549 [4] = experiment: Cell cycle arrest in human A549 cells assessed as increase in cell population at S phase at 30 uM after 48 hrs by flow cytometry
Outline: (§2)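 Cells seeded in 6-well plates at 1∙10⁶ (NB4) or 0.45∙10⁶ (A549, MCF-7) per well. Treated for 48 h at 10 (NB4, MCF-7), 20 and 30 (A549), or, for NB4, a lower 5; DMSO solvent control. Cell cycle phase distribution and sub-G1 measured by flow cytometry. Mean of two independent experiments.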

A549 [5] = experiment: Cell cycle arrest in human A549 cells assessed as slight increase in cell population at S phase at 20 uM after 48 hrs by flow cytometry; outline: as §2
MCF7 [6] = experiment: Cell cycle arrest in human MCF7 cells assessed as increase in cell population at G2/M phase at 10 uM after 48 hrs by flow cytometry; outline: as §2
MCF7 [7] = experiment: Cell cycle arrest in human MCF7 cells assessed as increase in cell population at S phase at 10 uM after 48 hrs by flow cytometry; outline: as §2
A549 [8] = experiment: Cell cycle arrest in human A549 cells assessed as slight increase in cell accumulation at G2/M phase at 20 uM after 48 hrs by flow cytometry; outline: as §2
A549 [9] = experiment: Induction of apoptosis in human A549 cells at 20 to 30 uM after 24 to 48 hrs by annexin V binding assay
Outline: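 Cells seeded in 6-well plates at 1∙10⁶ (NB4) or 0.45∙10⁶ (A549, MCF-7) per well. Treated at 5 (NB4), 20 and 30 (A549) or 10 (MCF-7). Apoptotic cell percentage measured by annexin V binding after 24 and 48 h. Mean of two independent experiments.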

SMILES: COc1ccc(C(=O)/C(=C/c2ccc(Cl)cc2)CC(C)OC(C)=O)cc1 (configuration not stated)
- IC50 (A549 [1]): 73.2 µM
- IC50 (MCF7 [2]): > 100 µM
- IC50 [3]: 62 µM

SMILES: COc1ccc(C(=O)/C(=C/c2ccc(Cl)cc2)CC(C)C)cc1
- IC50 (A549 [1]): > 100 µM
- IC50 (MCF7 [2]): > 100 µM
- IC50 [3]: 12.1 µM

SMILES: C=C(C(=O)c1ccc(OC)cc1OC)C(OC(C)=O)c1ccccc1[N+](=O)[O-] (configuration not stated)
- IC50 (A549 [1]): > 100 µM
- IC50 (MCF7 [2]): 70.1 µM
- IC50 [3]: 8.8 µM

SMILES: C=C(C(=O)c1ccc(OC)cc1)C(OC(=O)c1ccccc1)C1CCCCC1 (configuration not stated)
- IC50 (A549 [1]): 62.1 µM
- IC50 (MCF7 [2]): 34.3 µM
- IC50 [3]: 10 µM

SMILES: C=C(C(=O)c1ccc(OC)cc1)C(OC(=O)c1ccccc1)c1c(F)c(F)c(F)c(F)c1F (configuration not stated)
- IC50 (A549 [1]): 32.1 µM
- IC50 (MCF7 [2]): 45.3 µM
- IC50 [3]: 12.9 µM

SMILES: C=C(C(=O)c1ccc(OC)cc1)C(OC(=O)c1ccccc1)C(CC)CC (configuration not stated)
- IC50 (A549 [1]): 35.2 µM
- IC50 (MCF7 [2]): 17.9 µM
- IC50 [3]: 13 µM

SMILES: COc1ccc(C(=O)/C(=C/c2ccc(C(F)(F)F)cc2)CC(C)C)cc1
- IC50 (A549 [1]): > 100 µM
- IC50 (MCF7 [2]): > 100 µM
- IC50 [3]: 12.6 µM

SMILES: COc1ccc(C(=O)/C(=C/c2ccc([N+](=O)[O-])cc2)CN2CCOCC2)cc1
- IC50 (A549 [1]): 70.1 µM
- IC50 (MCF7 [2]): 7 µM
- IC50 [3]: 5.6 µM

SMILES: CCC(/C=C(\CCOC(C)=O)C(=O)c1ccc(OC)cc1)CC
- IC50 (A549 [1]): > 100 µM
- IC50 (MCF7 [2]): > 100 µM
- IC50 [3]: 91.1 µM

SMILES: C=C(C(=O)c1ccc(OC)cc1)C(OC(=O)c1ccccc1)c1ccc([N+](=O)[O-])cc1 (configuration not stated)
- IC50 (A549 [1]): 66.6 µM
- IC50 (MCF7 [2]): 56.1 µM
- IC50 [3]: 13.2 µM

SMILES: COc1ccc(C(=O)/C(=C\c2ccccc2Cl)COC(=O)c2ccccc2)cc1
- IC50 (A549 [1]): 52 µM
- IC50 (MCF7 [2]): 36 µM
- IC50 [3]: 20.1 µM

SMILES: C=C(C(=O)c1ccc(OC)cc1)C(OC(=O)c1ccccc1)c1ccccc1Cl (configuration not stated)
- IC50 (A549 [1]): 30.5 µM
- IC50 (MCF7 [2]): 36 µM
- IC50 [3]: 8.5 µM

SMILES: COc1ccc(C(=O)/C(=C/c2c(F)c(F)c(F)c(F)c2F)CCOC(C)=O)cc1
- IC50 (A549 [1]): 58.1 µM
- IC50 (MCF7 [2]): > 100 µM
- IC50 [3]: 28.5 µM

SMILES: C=C(C(=O)c1ccc(OC)cc1)C(OC(C)=O)C1CCCCC1 (configuration not stated)
- IC50 (A549 [1]): > 100 µM
- IC50 (MCF7 [2]): 14 µM
- IC50 [3]: 10.5 µM

SMILES: COc1ccc(C(=O)/C(=C/c2ccc(C(F)(F)F)cc2)CC2CCCCC2)cc1
- IC50 (A549 [1]): > 100 µM
- IC50 (MCF7 [2]): > 100 µM
- IC50 [3]: 18.2 µM

SMILES: COc1ccc(C(=O)/C(=C/C2CCCCC2)CC(C)OC(C)=O)cc1 (configuration not stated)
- IC50 (A549 [1]): 98 µM
- IC50 (MCF7 [2]): > 100 µM
- IC50 [3]: 33.4 µM

SMILES: COc1ccc(C(=O)/C(=C/c2ccc(Cl)cc2Cl)CC(C)C)cc1
- IC50 (A549 [1]): 80.3 µM
- IC50 (MCF7 [2]): > 100 µM
- IC50 [3]: 14.6 µM

SMILES: COc1ccc(C(=O)/C(=C/c2ccccc2Cl)CCOC(C)=O)cc1
- IC50 (A549 [1]): > 100 µM
- IC50 (MCF7 [2]): > 100 µM
- IC50 [3]: 51.6 µM

SMILES: C=C(C(=O)c1ccc(OC)cc1)C(OC(C)=O)c1c(F)c(F)c(F)c(F)c1F (configuration not stated)
- Activity (A549 [4]): Active
- IC50 (A549 [1]): 14.8 µM
- IC50 (MCF7 [2]): 6.7 µM
- Activity (A549 [5]): Active
- Activity (MCF7 [6]): Active
- Activity (MCF7 [7]): Active
- IC50 [3]: 12.6 µM
- Activity (A549 [8]): Active
- Activity (A549 [9]): Active

SMILES: C=C(C/C(=C\c1ccc(C)cc1)C(=O)c1ccc(OC)cc1)C(=O)c1ccc(OC)cc1
- IC50 (A549 [1]): 43.8 µM
- IC50 (MCF7 [2]): 26.9 µM
- IC50 [3]: 11.4 µM

SMILES: C=C(C/C(=C\c1ccccc1)C(=O)c1ccc(OC)cc1)C(=O)c1ccc(OC)cc1
- IC50 (A549 [1]): 22.9 µM
- IC50 (MCF7 [2]): 7.4 µM
- IC50 [3]: 7.4 µM

SMILES: COc1ccc(C(=O)/C(=C/c2ccc(Cl)cc2)CCOC(C)=O)cc1
- IC50 (A549 [1]): 86 µM
- IC50 (MCF7 [2]): > 100 µM
- IC50 [3]: 36.3 µM

SMILES: COc1ccc(C(=O)/C(=C/C2CCCCC2)COC(C)=O)cc1
- IC50 (A549 [1]): 90 µM
- IC50 (MCF7 [2]): 24 µM
- IC50 [3]: 23.3 µM

SMILES: CCC(/C=C(\COC(=O)c1ccccc1)C(=O)c1ccc(OC)cc1)CC
- IC50 (A549 [1]): > 100 µM
- IC50 (MCF7 [2]): 28 µM
- IC50 [3]: 26.8 µM

SMILES: C=C(C(=O)c1ccc(OC)cc1)C(OC(=O)c1ccccc1)c1ccccc1[N+](=O)[O-] (configuration not stated)
- IC50 (A549 [1]): 45.5 µM
- IC50 (MCF7 [2]): 11.8 µM
- IC50 [3]: 12.7 µM

SMILES: COc1ccc(C(=O)/C(=C/C2CCCCC2)COC(=O)c2ccccc2)cc1
- IC50 (A549 [1]): 36 µM
- IC50 (MCF7 [2]): 13.7 µM
- IC50 [3]: 10.2 µM

SMILES: C=C(C(=O)c1ccc(OC)cc1)C(C)OC(=O)c1ccccc1 (configuration not stated)
- IC50 (A549 [1]): > 100 µM
- IC50 (MCF7 [2]): 14.5 µM
- IC50 [3]: 15.7 µM
